Laboratory results as given in ChEMBL document CHEMBL3352171, “Synthesis and biological evaluation of andrographolide analogues as anti-cancer agents” (Eur J Med Chem, 2014).
Active and inactive are the calls of the source. The calls are words filed in the database; no cut-off is given here.

How the values were obtained:
HEK293 [1] = assay: Induction of cell cycle arrest in HEK293 cells assessed as accumulation at G1 phase at 15 uM after 48 hrs by propidium iodide staining based flow cytometry (reference value: 53.21 +/- 0.8%); assay type: functional, Homo sapiens
[2] = Induction of DNA adduct formation (unknown origin) using guanosine in presence of glacial acetic acid at 75 degC incubated for 12 hrs by TLC method
How it was run: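 Model reaction of compound with guanosine in glacial acetic acid at 75 °C, heated up to 12 h; adduct sought by TLC and LCMS.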

HEK293 [3] = assay: Induction of cell cycle arrest in HEK293 cells assessed as accumulation at S phase at 5 uM after 48 hrs by propidium iodide staining based flow cytometry (reference value: 19.9 +/- 0.5%); assay type: functional, Homo sapiens
HEK293 [4] = assay: Increase in p53 expression in p53 deficient HEK293 cells at LC50 level after 48 hrs by Western blot method; assay type: functional, cell-based; settings: Homo sapiens
[5] = Drug hydrolysis in pH 7.4 PBS buffer assessed as first order rate constant for andrographolide formation by HPLC method; assay type: physicochemical
How it was run: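 Compound in PBS pH 7.4 without enzyme; unreacted parent quantified by HPLC at time intervals. Decay fitted to first-order rate equation to give rate constant and half-life.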

[6] = Cytotoxicity against human MCF10A cells after 48 hrs by MTT assay; assay type: cell-based; settings: mcf-10a
How it was run: (§1)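 Cells seeded at 10,000 per well and exposed to increasing compound concentrations for 48 h. After a PBS wash, MTT (2.5 mg/mL) was added for 6 h at 37 °C, then detergent (10% NP-40, 4 mM HCl), and absorbance was read at 570 nm. LC50 is the concentration causing 50% cell death. Values are means of three independent experiments.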

HEK293 [7] = assay: Induction of cell cycle arrest in HEK293 cells assessed as accumulation at G2/M phase at 20 uM after 48 hrs by propidium iodide staining based flow cytometry (reference value: 2.63 +/- 0.7%); assay type: functional, Homo sapiens
HEK293 [8] = assay: Induction of apoptosis in HEK293 cells at 15 uM after 48 hrs by propidium iodide staining based flow cytometry (reference value: 24.26 +/- 0.8%); assay type: functional, Homo sapiens
HEK293 [9] = assay: Increase in Bax expression in HEK293 cells at LC50 level after 48 hrs by Western blot method; assay type: functional, cell-based; settings: Homo sapiens
HEK293 [10] = assay: Increase in Bax expression in p53 deficient HEK293 cells at LC50 level after 48 hrs by Western blot method; assay type: functional, cell-based; settings: Homo sapiens
HEK293 [11] = assay: Induction of cell cycle arrest in HEK293 cells assessed as accumulation at S phase at 15 uM after 48 hrs by propidium iodide staining based flow cytometry (reference value: 19.9 +/- 0.5%); assay type: functional, Homo sapiens
MCF7 = assay: Cytotoxicity against human MCF7 cells after 48 hrs by MTT assay; assay type: functional; settings: MCF7, 48 h, read-out: LC50 (the source's name); how it was run: as §1

C=C1CC[C@@H]2[C@](C)(CO)[C@H](O)CC[C@@]2(C)[C@@H]1C/C=C1/C(=O)OC[C@H]1OC(=O)CI
Activity (HEK293 [1]): 14.8%
Activity [2]: inactive
Activity (HEK293 [3]): 9.21%
Activity (HEK293 [4]): inactive
K [5]: 0.02 min⁻¹
LC50 [6]: > 40 µM
Activity (HEK293 [7]): 0.69%
Activity (HEK293 [8]): 78.5%
Activity (HEK293 [9]): Active
Activity (HEK293 [10]): inactive
Activity (HEK293 [11]): 5.67%
CC50 (MCF7): 6 µM
